Active and inactive are the calls of the source. The calls are words filed in the database; no cut-off is given here.
Key:
Mus musculus [1] = test: Anticonvulsant activity in CF-1 albino mouse assessed as protection against subcutaneous pentylenetetrazol-induced seizures at 300 mg/kg, ip measured after 0.5 hrs; type: functional, organism-based; parameters: dose 300 mg/kg
Method in brief: (§1)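 scPTZ test in male CF-1 mice. Compound suspended in 0.5% methylcellulose/water, ip at 30, 100 or 300 mg/kg. Pentylenetetrazole 85 mg/kg (CD97, clonic seizures lasting at least 5 s) given subcutaneously at the test time, read at 0.5 and 4 h. Value is the minimum dose protecting half or more of the animals.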

Mus musculus [2] = test: Anticonvulsant activity in CF-1 albino mouse assessed as protection from maximal electric shock-induced seizures at 300 mg/kg, ip measured after 0.5 hrs; type: functional, organism-based; parameters: dose 300 mg/kg
Method in brief: (§2)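 Male CF-1 mice dosed ip at 30, 100 or 300 mg/kg, suspension in 0.5% methylcellulose/water. MES: corneal electrodes primed with electrolyte containing anaesthetic, 50 mA, 60 Hz, 0.2 s. Examined 0.5 and 4 h after dosing. Value is the minimum dose protecting half or more of the animals.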

Mus musculus [3] = test: Anticonvulsant activity in CF-1 albino mouse assessed as protection from maximal electric shock-induced seizures at 300 mg/kg, ip measured after 4 hrs; type: functional, organism-based; parameters: dose 300 mg/kg; method in brief: as §2
Mus musculus [4] = test: Neurotoxicity in ip dosed CF-1 albino mouse assessed as motor impairment measured after 0.5 hrs by rotarod test; type: toxicity, organism-based; conditions: in vivo
Method in brief: (§3)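 Rotarod neurotoxicity in male CF-1 mice given ip doses of 30, 100 or 300 mg/kg (0.5% methylcellulose suspension), examined 0.5 and 4 h after dosing. Impairment means failing to hold balance on the rod for 1 min. Value is the minimum dose causing toxicity in half or more of the animals; response comments are recorded.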

Mus musculus [5] = test: Neurotoxicity in CF-1 albino mouse assessed as motor impairment at 300 mg/kg, ip measured after 4 hrs by rotarod test; type: toxicity, organism-based; parameters: dose 300 mg/kg, route intraperitoneal; conditions: in vivo; method in brief: as §3
Mus musculus [6] = test: Neurotoxicity in CF-1 albino mouse assessed as tonic extension at 300 mg/kg, ip measured after 0.5 hrs by rotarod test; type: toxicity, organism-based; parameters: dose 300 mg/kg, route intraperitoneal; conditions: in vivo; method in brief: as §3
Mus musculus [7] = test: Anticonvulsant activity in CF-1 albino mouse assessed as protection against subcutaneous pentylenetetrazol-induced seizures at 300 mg/kg, ip measured after 4 hrs; type: functional, organism-based; parameters: dose 300 mg/kg; method in brief: as §1
Mus musculus [8] = test: Anticonvulsant activity in ip dosed CF-1 albino mouse assessed as protection against subcutaneous pentylenetetrazol-induced seizures measured after 0.5 hrs; type: functional; conditions: read-out: MED; method in brief: as §1
Mus musculus [9] = test: Anticonvulsant activity in ip dosed CF-1 albino mouse assessed as protection from maximal electric shock-induced seizures measured after 4 hrs; type: functional; conditions: read-out: MED; method in brief: as §2
Mus musculus [10] = test: Neurotoxicity in CF-1 albino mouse assessed as motor impairment, ip measured after 4 hrs by rotarod test; type: toxicity, organism-based; conditions: in vivo
Mus musculus [11] = test: Anticonvulsant activity in ip dosed CF-1 albino mouse assessed as protection against subcutaneous pentylenetetrazol-induced seizures measured after 4 hrs; type: functional; conditions: read-out: MED; method in brief: as §1
Mus musculus [12] = test: Anticonvulsant activity in CF-1 albino mouse assessed as protection from maximal electric shock-induced seizures at 100 mg/kg, ip measured after 6 hrs; type: functional, organism-based; parameters: dose 100 mg/kg
Mus musculus [13] = test: Neurotoxicity in CF-1 albino mouse assessed as myoclonic jerks at 300 mg/kg, ip measured after 4 hrs by rotarod test; type: toxicity, organism-based; parameters: dose 300 mg/kg, route intraperitoneal; conditions: in vivo
Mus musculus [14] = test: Neurotoxicity in CF-1 albino mouse assessed as myoclonic jerks at 100 mg/kg, ip measured after 0.5 hrs by rotarod test; type: toxicity, organism-based; parameters: dose 100 mg/kg, route intraperitoneal; conditions: in vivo
Mus musculus [15] = test: Anticonvulsant activity in ip dosed CF-1 albino mouse assessed as protection from maximal electric shock-induced seizures; type: functional
Method in brief: (§4)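 ED50 and TD50 determined in male CF-1 mice after ip dosing (0.5% methylcellulose suspension) at the previously estimated time of peak effect. MES 50 mA, 60 Hz, 0.2 s. Groups of eight, with doses varied until at least three points fell between 10–90% protection or motor impairment. Regression gives ED50/TD50 with 95% confidence intervals; PI = TD50/ED50.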

Rattus norvegicus [16] = test: Anticonvulsant activity in Sprague-Dawley rat assessed as protection from maximum electric shock-induced seizures at 30 mg/kg, po measured after 0.25 hrs; type: functional
Method in brief: (§5)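 Male Sprague–Dawley rats, four per group, given 30 mg/kg orally as a suspension in 0.5% methylcellulose/water. MES stimulus 150 mA, 60 Hz, 0.2 s via corneal electrodes. Tested at 0.25, 0.5, 1, 2 and 4 h; value is rats protected out of four.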

Rattus norvegicus [17] = test: Anticonvulsant activity in Sprague-Dawley rat assessed as protection from maximum electric shock-induced seizures at 30 mg/kg, po measured after 4 hrs; type: functional; method in brief: as §5
Rattus norvegicus [18] = test: Anticonvulsant activity in Sprague-Dawley rat assessed as protection from maximum electric shock-induced seizures at 30 mg/kg, po measured after 1 hr; type: functional; method in brief: as §5
[19] = Neurotoxicity in ip dosed CF-1 albino mouse assessed as motor impairment by rotarod test; type: toxicity, organism-based; conditions: in vivo
Mus musculus [20] = organism: Mus musculus; test: Protective index, ratio of TD50 for CF-1 albino mouse to ED50 for CF-1 albino mouse assessed as protection from maximum electric shock-induced seizures; type: functional; method in brief: as §4
Rattus norvegicus [21] = test: Anticonvulsant activity in Sprague-Dawley rat assessed as protection from maximum electric shock-induced seizures at 30 mg/kg, po measured after 2 hrs; type: functional; method in brief: as §5
Mus musculus [22] = test: Anticonvulsant activity in ip dosed maximal electric shock-induced CF-1 albino mouse assessed as time of peak effect; type: functional; method in brief: as §4
Rattus norvegicus [23] = test: Neurotoxicity in Sprague-Dawley rat assessed as motor impairment at 30 mg/kg, po by rotarod test; type: toxicity, organism-based; parameters: dose 30 mg/kg, route oral; conditions: in vivo
Method in brief: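 Male Sprague–Dawley rats, four animals, oral 30 mg/kg in 0.5% methylcellulose/water. Motor impairment on the rotarod (failure to keep balance for 1 min) assessed alongside MES at five times from 0.25 to 4 h.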

Rattus norvegicus [24] = test: Anticonvulsant activity in Sprague-Dawley rat assessed as protection from maximum electric shock-induced seizures at 30 mg/kg, po measured after 0.5 hrs; type: functional; method in brief: as §5
Mus musculus [25] = test: Neurotoxicity in CF-1 albino mouse assessed as motor impairment at 300 mg/kg, ip measured after 0.5 hrs by rotarod test; type: toxicity, organism-based; parameters: dose 300 mg/kg, route intraperitoneal; conditions: in vivo; method in brief: as §3
Mus musculus [26] = test: Anticonvulsant activity in ip dosed CF-1 albino mouse assessed as protection from maximal electric shock-induced seizures measured after 0.5 hrs; type: functional; conditions: read-out: MED; method in brief: as §2

Compound	Activity (Mus musculus [2])	MTC (Mus musculus [4]) [mg/kg]	Activity (Mus musculus [5])	minimal effective dose (Mus musculus [8]) [mg/kg]	minimal effective dose (Mus musculus [9]) [mg/kg]	MTC (Mus musculus [10]) [mg/kg]	minimal effective dose (Mus musculus [11]) [mg/kg]	Activity (Mus musculus [13])	Activity (Mus musculus [14])	Activity (Rattus norvegicus [16]) [%]	Activity (Rattus norvegicus [17]) [%]	Activity (Rattus norvegicus [18]) [%]	Activity (Rattus norvegicus [21]) [%]	Activity (Rattus norvegicus [23])	Activity (Rattus norvegicus [24]) [%]	further results
Cl.O=C1CC(c2ccccc2Br)C(=O)N1CN1CCN(Cc2ccccc2)CC1 (racemic)	inactive	300	Non-toxic													Activity (Mus musculus [1]): inactive; Activity (Mus musculus [3]): inactive; Activity (Mus musculus [6]): Toxic; Activity (Mus musculus [7]): inactive
O=C1CC(c2ccccc2Br)C(=O)N1CN1CCN(c2ncccn2)CC1 (racemic)	inactive	300		100	100	300	300	Toxic	Toxic							Activity (Mus musculus [12]): Active
O=C1CC(c2ccccc2F)C(=O)N1CN1CCN(c2ccc(F)cc2)CC1 (racemic)	inactive				30	300				0	50	0	25	Non-toxic	0	ED50 (Mus musculus [15]): 101 mg/kg; TD50 [19]: 166 mg/kg; Ratio TD50/ED50 (Mus musculus [20]): 1.65; Time (Mus musculus [22]): 4 h; Activity (Mus musculus [25]): Non-toxic
Cl.Cl.O=C1CC(c2ccccc2Br)C(=O)N1CN1CCN(CCO)CC1 (racemic)		300	Non-toxic	100	100		300	Toxic	Toxic	25	25	0	0	Non-toxic	25	minimal effective dose (Mus musculus [26]): 100 mg/kg
